Test results reported in ChEMBL document CHEMBL1144138, “Cytotoxic terpenoids from the Formosan soft coral Nephthea brassica” (1999).
Values after ≈ are worked out from the molar mass of the structure shown.

Tests used:
Format in all cases: functional
[1] = test system: A549; experiment: Cytotoxicity against human A549 cells after 6 days by MTT assay; details: A549, 144 h, read-out: ED50 (the source's name)
Outline: (§1)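 Cells were adapted to RPMI 1640 with 10% FCS and 1 mM […], then grown at 37 °C in 5% CO2. Seeding per well was 750 for A549, 750 for HT-29, 2000 for KB and 1500 for P-388. Three to eight concentrations spanning an 8- to 128-fold range were tested. After exposure, 1 mg/mL MTT was added for 4 h at 37 °C, formazan was dissolved in DMSO, and A540 was read. ED50 is the concentration giving 50% absorbance reduction versus untreated cells.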

[2] = test system: HT-29; experiment: Cytotoxicity against human HT-29 cells after 6 days by MTT assay; details: HT-29, 144 h, read-out: ED50 (the source's name); outline: as §1
[3] = test system: KB; experiment: Cytotoxicity against human KB cells after 3 days by MTT assay; details: 72 h, read-out: ED50 (the source's name); outline: as §1
[4] = test system: P388; experiment: Cytotoxicity against mouse P388 cells after 3 days by MTT assay; details: P388, 72 h, read-out: ED50 (the source's name); outline: as §1

SMILES	EC50 [1]	EC50 [2]	EC50 [3]	EC50 [4]
C=C(C)C1CC[C@@]2(C)CCC[C@@](C)(OC(C)=O)[C@@H]2C1 (stereo partly specified)	0.12 µg/mL (≈ 0.454 µM)	> 50 µg/mL	> 50 µg/mL	2.44 µg/mL (≈ 9.23 µM)
C/C1=C\CCC2=C[C@H](OC2=O)C(C(C)(C)O)CC/C(C)=C/CC1 (stereo partly specified) [BRASSICOLIDE]	> 50 µg/mL	5.81 µg/mL (≈ 18.2 µM)	2.4 µg/mL (≈ 7.54 µM)	2.44 µg/mL (≈ 7.66 µM)
CC(=O)OC(C)(C)C1CC/C(C)=C/CC/C(C)=C/CCC2=C[C@@H]1OC2=O (stereo partly specified) [BRASSICOLIDE ACETATE]	3.03 µg/mL	0.81 µg/mL	0.72 µg/mL	1.2 µg/mL
C=C(C)[C@H]1C/C=C(\C)CC/C=C(\C)CC/C=C(\C)CC1 [CEMBRENE_A]	1.11 µg/mL (≈ 4.07 µM)	3.42 µg/mL (≈ 12.6 µM)	3.73 µg/mL (≈ 13.7 µM)	1.1 µg/mL (≈ 4.04 µM)
C=C(C)C1CC[C@@]2(C)CCC[C@@](C)(O)[C@@H]2C1 (stereo partly specified)	> 50 µg/mL	> 50 µg/mL	> 50 µg/mL	3.86 µg/mL (≈ 17.4 µM)
C/C1=C\CC/C(C)=C/[C@H](O)C(C(C)(C)O)CC/C(C)=C/CC1 (stereo partly specified)	0.71 µg/mL (≈ 2.32 µM)	1.02 µg/mL (≈ 3.33 µM)	0.23 µg/mL (≈ 0.75 µM)	1.8 µg/mL (≈ 5.87 µM)
C/C1=C\CC/C(C)=C/CC(C(C)(C)O)CC/C(C)=C/CC1 (stereo unspecified) [NEPHTHENOL]	2.72 µg/mL (≈ 9.36 µM)	3.01 µg/mL (≈ 10.4 µM)	1.81 µg/mL (≈ 6.23 µM)	0.42 µg/mL (≈ 1.45 µM)
C=C(C)[C@@H]1CC/C(C)=C/CC/C(C)=C/CC[C@]2(C)O[C@H]2C1 [EPOXYCEMBRENE A]	3.61 µg/mL (≈ 12.5 µM)	2.72 µg/mL (≈ 9.43 µM)	3.41 µg/mL (≈ 11.8 µM)	0.4 µg/mL (≈ 1.39 µM)
C=C[C@]1(C)CC[C@H](C(=C)C)C[C@@H]1C(=C)C	> 50 µg/mL	> 50 µg/mL	> 50 µg/mL	0.92 µg/mL (≈ 4.5 µM)
